Reference: ChEMBL document CHEMBL4396965
pEC50: −log10 of the molar value.

Legend:
[1] = (§1) Antiviral activity against Influenza A virus (H1N1) harboring PR8-GLuc infected in human A549 cells assessed as reduction in virus-induced cytopathic effect treated post viral infection for 1 hr by luciferase reporter gene assay; format: functional, cell-based, H1N1 subtype; settings: A549, 1 h
In short: (§2)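 A549 cells seeded 40,000/well, incubated overnight 37 °C 5% CO2, then infected with PR8-GLuc (H1N1) at 0.1 MOI for 1 h; unbound virus removed by two acidic (PBS pH 2.2) and three neutral (PBS pH 7.4) washes. Initial screen at one concentration below maximum non-toxic concentration; those reaching 50% inhibition retested in dose response for EC50 and EC90.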

H1N1 subtype = assay: as §1; format: functional, cell-based; in short: as §2

Row | SMILES | pEC50 [1] | EC90 (H1N1 subtype)
1 | O=C(O)[C@H]1C2C=CC(CC2)[C@@H]1Nc1nc(-c2n[nH]c3ncc(F)cc23)nc2sccc12 (stereo partly drawn) | 7.92 | –
2 | O=C(O)[C@H]1C2C=CC(CC2)[C@@H]1Nc1nc(-c2c[nH]c3ncc(F)cc23)nc2sccc12 (stereo partly drawn) | 8.19 | –
3 | Cc1cc2nc(-c3c[nH]c4ncc(F)cc34)nc(N[C@H]3C4C=CC(CC4)[C@@H]3C(=O)O)c2s1 (stereo partly drawn) | 7.57 | –
4 | O=C(O)[C@H]1C2C=CC(CC2)[C@@H]1Nc1cc2nncn2c(-c2c[nH]c3ncc(F)cc23)n1 (stereo partly drawn) | 6.17 | –
5 | O=C(O)[C@H]1C2C=CC(CC2)[C@@H]1Nc1nc(-c2n[nH]c3ncc(F)cc23)nc2ccsc12 (stereo partly drawn) | 7.38 | –
6 | Cn1cnc2c(N[C@H]3C4C=CC(CC4)[C@@H]3C(=O)O)nc(-c3c[nH]c4ncc(F)cc34)nc21 (stereo partly drawn) | 6.40 | –
7 | Cc1csc2c(N[C@H]3C4C=CC(CC4)[C@@H]3C(=O)O)nc(-c3c[nH]c4ncc(F)cc34)nc12 (stereo partly drawn) | 7.54 | –
8 | Cn1cnc2nc(-c3c[nH]c4ncc(F)cc34)nc(N[C@H]3C4C=CC(CC4)[C@@H]3C(=O)O)c21 (stereo partly drawn) | < 5.00 | –
9 | O=C(O)[C@H]1C2C=CC(CC2)[C@@H]1c1nnc2c(F)cnc(-c3c[nH]c4ncc(F)cc34)n12 (stereo partly drawn) | < 4.40 | –
10 | O=C(O)[C@H]1C2C=CC(C2)[C@@H]1Nc1nc(-c2c[nH]c3ncc(F)cc23)ncc1F (stereo partly drawn) | 7.30 | –
11 | O=C(O)[C@H]1C2CCC(C3CC32)[C@@H]1Nc1nc(-c2c[nH]c3ncc(F)cc23)ncc1F (stereo partly drawn) | 7.30 | –
12 | O=C(O)[C@H]1C2C=CC(CC2)[C@@H]1Nc1nc(-c2n[nH]c3ncc(F)cc23)ncc1F (stereo partly drawn) | 7.80 | –
13 | O=C(O)C12CC3CC(CC(Nc4nc(-c5c[nH]c6ncc(F)cc56)ncc4F)(C3)C1)C2 | 6.02 | –
14 | O=C(O)[C@H]1C2C=CC(CC2)[C@@H]1Nc1nc(-c2c[nH]c3ncc(F)cc23)ncc1F (stereo partly drawn) | 8.15 | –
15 | O=C(O)[C@H]1C2C=CC(CC2)[C@@H]1Nc1nc(-c2c[nH]c3ncc(F)cc23)nc2ccsc12 (stereo partly drawn) | 7.77 | –
16 | O=C(O)[C@H]1C2CCC(CC2)[C@@H]1Nc1nc(-c2c[nH]c3ncc(F)cc23)ncc1F [PIMODIVIR] | 8.40 | 27 nM
17 | O=C(O)[C@H]1C2C=CC(CC2)[C@@H]1Nc1nc2cnc(-c3c[nH]c4ncc(F)cc34)nc2s1 (stereo partly drawn) | < 4.00 | –
